From ChEMBL document CHEMBL1124865, “Synthesis and biological evaluation of a series of parenteral 3'-quaternary ammonium cephalosporins” (J Med Chem, 1990)
In brackets after ≈: the same amount, converted by molar mass.

Columns and labels:
Enterobacter cloacae [1] = assay: Antibacterial activity against Enterobacter cloacae 265A; format: functional; details: Enterobacter cloacae; read-out: MIC
Cavia porcellus [2] = species: Cavia porcellus; assay: In vitro relative anticholinergic potential in isolated guinea pig trachea; format: functional
Procedure, shortened: (§1)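 Guinea pig trachea in Krebs' solution at 37.5 °C, 95% O2/5% CO2, pH 7.4, 2 g resting tension. Cumulative carbachol log dose-response curve (3-fold steps) run before and 30 min after adding antagonist at 1 mM. […] Tukey test on log2 dose ratios.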

Cavia porcellus [3] = species: Cavia porcellus; assay: In vitro relative anticholinergic activity in isolated guinea pig trachea; format: functional; details: read-out: pA2 (converted); procedure, shortened: as §1
Klebsiella pneumoniae [4] = assay: microbe, parasite or virus in culture; format: functional; details: Klebsiella pneumoniae; read-out: MIC
Pseudomonas aeruginosa [5] = assay: Antibacterial activity against Pseudomonas aeruginosa X528; format: functional; details: Pseudomonas aeruginosa; read-out: MIC
Pseudomonas aeruginosa [6] = assay: Antibacterial activity against Pseudomonas aeruginosa PS18; format: functional; details: Pseudomonas aeruginosa; read-out: MIC
Staphylococcus aureus [7] = assay: Antibacterial activity against penicillin G resistance Staphylococcus aureus; format: functional; details: Staphylococcus aureus; read-out: MIC
Staphylococcus aureus [8] = assay: Antibacterial activity against penicillin G susceptible Staphylococcus aureus; format: functional; details: Staphylococcus aureus; read-out: MIC
Serratia marcescens = assay: Antibacterial activity against Serratia marcescens SE3; format: functional; details: Serratia marcescens; read-out: MIC
Streptococcus pyogenes = assay: Antibacterial activity against Streptococcus pyogenes; format: functional; details: Streptococcus pyogenes; read-out: MIC
Enterococcus faecium = assay: Antibacterial activity against Enterococcus faecium; format: functional; details: Enterococcus faecium; read-out: MIC
Escherichia coli [9] = assay: In vitro relative hydrolysis rate against Escherichia coli IIIa; format: functional
Procedure, shortened: (§2)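 Spectrophotometric hydrolysis at 265 nm, substrate exposed to partially purified cell-free β-lactamase preparations; rate expressed as percentage of the cephaloridine rate.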

Enterobacter cloacae [10] = assay: In vitro relative hydrolysis rate against Enterobacter Ia; format: functional; procedure, shortened: as §2
Escherichia coli [11] = assay: Antibacterial activity against Escherichia coli EC14; format: functional; details: Escherichia coli; read-out: MIC
Enterobacter cloacae [12] = assay: Antibacterial activity against Enterobacter cloacae EB5; format: functional; details: Enterobacter cloacae; read-out: MIC
Escherichia coli [13] = assay: Antibacterial activity against Escherichia coli TEM; format: functional; details: Escherichia coli; read-out: MIC
Klebsiella pneumoniae [14] = assay: Antibacterial activity against Klebsiella pneumoniae X26; format: functional; details: Klebsiella pneumoniae; read-out: MIC
Klebsiella pneumoniae [15] = assay: In vitro relative hydrolysis rate against Klebsiella IV; format: functional; procedure, shortened: as §2
Pseudomonas aeruginosa [16] = assay: In vivo efficacy against Pseudomonas aeruginosa infected mice treated at 1 hr and 5 hr post infection; format: functional; details: Pseudomonas aeruginosa; read-out: ED50
Staphylococcus aureus [17] = assay: In vivo efficacy against Staphylococcus aureus infected mice treated at 1 hr and 5 hr post infection; format: functional; details: Staphylococcus aureus; read-out: ED50
Escherichia coli [18] = assay: In vivo efficacy against Escherichia coli infected mice treated at 1 hr and 5 hr post infection; format: functional; details: Escherichia coli; read-out: ED50
Escherichia coli [19] = assay: In vivo efficacy against Escherichia coli infections in mice; format: functional; details: Escherichia coli; read-out: MIC
Pseudomonas aeruginosa [20] = assay: In vivo efficacy against Pseudomonas aeruginosa infections in mice; format: functional; details: Pseudomonas aeruginosa; read-out: MIC
Staphylococcus aureus [21] = assay: In vivo efficacy against Staphylococcus aureus infections in mice; format: functional; details: Staphylococcus aureus; read-out: MIC
Pseudomonas aeruginosa [22] = assay: In vitro relative hydrolysis rate against Pseudomonas Id; format: functional; procedure, shortened: as §2
Streptococcus pneumoniae = assay: Antibacterial activity against Streptococcus pneumoniae; format: functional; details: Streptococcus pneumoniae; read-out: MIC
Staphylococcus aureus [23] = assay: In vitro relative hydrolysis rate against Staphylococcus aureus; format: functional; procedure, shortened: as §2
[24] = Terminal half life in dogs at the dose of 60 mg/kg.; format: ADME, organism-based, Canis lupus familiaris; design: dose 60 mg/kg; details: dog, in vivo
Procedure, shortened: (§3)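 Overnight-fasted female mongrel dogs with a Foley bladder catheter; bolus into the cephalic vein. Plasma and urine collected before dosing and over 24 h after. Antibacterial activity measured by microbiological assay.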

Canis familiaris = assay: Percent of dose in dogs urine at the dose of 60 mg/kg.; format: functional, Canis lupus familiaris; procedure, shortened: as §3
[25] = In vitro dose required for anticholinergic activity in isolated guinea pig trachea; format: functional

SMILES	MIC (Enterobacter cloacae [1])	MIC (Klebsiella pneumoniae [4])	MIC (Pseudomonas aeruginosa [5])	MIC (Pseudomonas aeruginosa [6])	MIC (Staphylococcus aureus [7])	MIC (Staphylococcus aureus [8])	MIC (Serratia marcescens)	MIC (Streptococcus pyogenes)	MIC (Enterococcus faecium)	MIC (Escherichia coli [11])	MIC (Enterobacter cloacae [12])	MIC (Escherichia coli [13])	MIC (Klebsiella pneumoniae [14])	ED50 (Pseudomonas aeruginosa [16])	ED50 (Staphylococcus aureus [17])	ED50 (Escherichia coli [18])	MIC (Escherichia coli [19])	MIC (Pseudomonas aeruginosa [20])	MIC (Staphylococcus aureus [21])	MIC (Streptococcus pneumoniae)	other results
CO/N=C(\C(=O)N[C@@H]1C(=O)N2C(C(=O)[O-])=C(C[n+]3ccc4nc(C)sc4c3)CS[C@H]12)c1csc(N)n1	16 µg/mL (≈ 29.3 µM)	1 µg/mL (≈ 1.83 µM)	8 µg/mL (≈ 14.7 µM)	8 µg/mL (≈ 14.7 µM)	4 µg/mL (≈ 7.33 µM)	1 µg/mL (≈ 1.83 µM)	0.25 µg/mL (≈ 0.458 µM)	0.015 µg/mL (≈ 0.0275 µM)	128 µg/mL (≈ 235 µM)												RAP (Cavia porcellus [2]): 5; Kb (Cavia porcellus [3]): 955 µM
CO/N=C(\C(=O)N[C@@H]1C(=O)N2C(C(=O)[O-])=C(C[n+]3cccc4ccccc43)CS[C@H]12)c1csc(N)n1	4 µg/mL (≈ 7.63 µM)	2 µg/mL (≈ 3.81 µM)	2 µg/mL (≈ 3.81 µM)	4 µg/mL (≈ 7.63 µM)	1 µg/mL (≈ 1.91 µM)	0.5 µg/mL (≈ 0.953 µM)	0.125 µg/mL (≈ 0.238 µM)	0.015 µg/mL (≈ 0.0286 µM)	128 µg/mL (≈ 244 µM)	0.03 µg/mL (≈ 0.0572 µM)	0.125 µg/mL (≈ 0.238 µM)	0.015 µg/mL (≈ 0.0286 µM)	0.015 µg/mL (≈ 0.0286 µM)	9.5 mg/kg	0.4 mg/kg	0.04 mg/kg	0.03 µg/mL (≈ 0.0572 µM)	8 µg/mL (≈ 15.3 µM)	0.5 µg/mL (≈ 0.953 µM)	0.015 µg/mL (≈ 0.0286 µM)	Hydrolysis rate (Escherichia coli [9]): 0.2; Hydrolysis rate (Enterobacter cloacae [10]): 0.1; Hydrolysis rate (Klebsiella pneumoniae [15]): 0.8; Hydrolysis rate (Pseudomonas aeruginosa [22]): 0.1; Hydrolysis rate (Staphylococcus aureus [23]): 8.4
CO/N=C(\C(=O)N[C@@H]1C(=O)N2C(C(=O)[O-])=C(C[n+]3ccccc3)CS[C@H]12)c1csc(N)n1	2 µg/mL (≈ 4.21 µM)	4 µg/mL (≈ 8.43 µM)	2 µg/mL (≈ 4.21 µM)	4 µg/mL (≈ 8.43 µM)	2 µg/mL (≈ 4.21 µM)	1 µg/mL (≈ 2.11 µM)	0.25 µg/mL (≈ 0.527 µM)	0.03 µg/mL (≈ 0.0632 µM)	> 128 µg/mL	0.03 µg/mL (≈ 0.0632 µM)	0.06 µg/mL (≈ 0.126 µM)	0.03 µg/mL (≈ 0.0632 µM)	0.03 µg/mL (≈ 0.0632 µM)	14.4 mg/kg	0.8 mg/kg	0.07 mg/kg	0.06 µg/mL (≈ 0.126 µM)	16 µg/mL (≈ 33.7 µM)	1 µg/mL (≈ 2.11 µM)	0.03 µg/mL (≈ 0.0632 µM)	half-life [24]: 100 min; Percent of dose recovered in urine (Canis familiaris): 94%; RAP (Cavia porcellus [2]): 9; Kb (Cavia porcellus [3]): 490 µM; Dose ratio [25]: 3.04
CO/N=C(\C(=O)N[C@@H]1C(=O)N2C(C(=O)[O-])=C(C[n+]3csc(CCO)c3C)CS[C@H]12)c1csc(N)n1	4 µg/mL (≈ 7.43 µM)	4 µg/mL (≈ 7.43 µM)	8 µg/mL (≈ 14.9 µM)	16 µg/mL (≈ 29.7 µM)	4 µg/mL (≈ 7.43 µM)	2 µg/mL (≈ 3.71 µM)	0.125 µg/mL (≈ 0.232 µM)	0.03 µg/mL (≈ 0.0557 µM)	16 µg/mL (≈ 29.7 µM)	0.06 µg/mL (≈ 0.111 µM)	0.125 µg/mL (≈ 0.232 µM)	0.03 µg/mL (≈ 0.0557 µM)	0.03 µg/mL (≈ 0.0557 µM)							0.03 µg/mL (≈ 0.0557 µM)	RAP (Cavia porcellus [2]): 1; Dose ratio [25]: 1.27
CO/N=C(\C(=O)N[C@@H]1C(=O)N2C(C(=O)[O-])=C(C[n+]3ccc4ccsc4c3)CS[C@H]12)c1csc(N)n1	8 µg/mL (≈ 15.1 µM)	4 µg/mL (≈ 7.54 µM)	2 µg/mL (≈ 3.77 µM)	4 µg/mL (≈ 7.54 µM)	4 µg/mL (≈ 7.54 µM)	1 µg/mL (≈ 1.88 µM)	0.03 µg/mL (≈ 0.0565 µM)	< 0.008 µg/mL	> 128 µg/mL	0.015 µg/mL (≈ 0.0283 µM)	0.06 µg/mL (≈ 0.113 µM)	0.03 µg/mL (≈ 0.0565 µM)	0.015 µg/mL (≈ 0.0283 µM)	9.5 mg/kg	0.4 mg/kg	0.02 mg/kg	< 0.008 µg/mL	4 µg/mL (≈ 7.54 µM)	1 µg/mL (≈ 1.88 µM)	< 0.008 µg/mL	Hydrolysis rate (Escherichia coli [9]): 0.2; Hydrolysis rate (Enterobacter cloacae [10]): 0.7; Hydrolysis rate (Klebsiella pneumoniae [15]): 6.9; Hydrolysis rate (Pseudomonas aeruginosa [22]): 0.4; Hydrolysis rate (Staphylococcus aureus [23]): 7.1
CO/N=C(\C(=O)N[C@@H]1C(=O)N2C(C(=O)[O-])=C(C[n+]3cccc4sccc43)CS[C@H]12)c1csc(N)n1	4 µg/mL (≈ 7.54 µM)	1 µg/mL (≈ 1.88 µM)	2 µg/mL (≈ 3.77 µM)	4 µg/mL (≈ 7.54 µM)	4 µg/mL (≈ 7.54 µM)	0.5 µg/mL (≈ 0.942 µM)	0.125 µg/mL (≈ 0.236 µM)	0.015 µg/mL (≈ 0.0283 µM)	128 µg/mL (≈ 241 µM)	0.06 µg/mL (≈ 0.113 µM)	0.25 µg/mL (≈ 0.471 µM)	0.06 µg/mL (≈ 0.113 µM)	0.03 µg/mL (≈ 0.0565 µM)	9.3 mg/kg	0.6 mg/kg	0.04 mg/kg	0.03 µg/mL (≈ 0.0565 µM)	2 µg/mL (≈ 3.77 µM)	1 µg/mL (≈ 1.88 µM)	0.03 µg/mL (≈ 0.0565 µM)	Hydrolysis rate (Escherichia coli [9]): 0.2; Hydrolysis rate (Enterobacter cloacae [10]): 0.2; Hydrolysis rate (Klebsiella pneumoniae [15]): 0.7; Hydrolysis rate (Pseudomonas aeruginosa [22]): 0.2; Hydrolysis rate (Staphylococcus aureus [23]): 6.2
CO/N=C(\C(=O)N[C@@H]1C(=O)N2C(C(=O)[O-])=C(C[n+]3cccc4occc43)CS[C@H]12)c1csc(N)n1	4 µg/mL (≈ 7.77 µM)	8 µg/mL (≈ 15.5 µM)	4 µg/mL (≈ 7.77 µM)	8 µg/mL (≈ 15.5 µM)	4 µg/mL (≈ 7.77 µM)	0.5 µg/mL (≈ 0.972 µM)	0.25 µg/mL (≈ 0.486 µM)	0.06 µg/mL (≈ 0.117 µM)	32 µg/mL (≈ 62.2 µM)	0.06 µg/mL (≈ 0.117 µM)	0.5 µg/mL (≈ 0.972 µM)	0.06 µg/mL (≈ 0.117 µM)	0.06 µg/mL (≈ 0.117 µM)							0.06 µg/mL (≈ 0.117 µM)	half-life [24]: 100 min; Percent of dose recovered in urine (Canis familiaris): 78%
